Source: ChEMBL document CHEMBL1759937, “Pyridinesulfonylureas and pyridinesulfonamides as selective bombesin receptor subtype-3 (BRS-3) agonists” (Bioorg Med Chem Lett, 2011)

Key:
[1] = biological target: T1, Bombesin receptor subtype-3 (Homo sapiens, UniProt P32247); experiment: Agonist activity at human BRS3 by functional assay
T1 sequence (P32247 whole entry): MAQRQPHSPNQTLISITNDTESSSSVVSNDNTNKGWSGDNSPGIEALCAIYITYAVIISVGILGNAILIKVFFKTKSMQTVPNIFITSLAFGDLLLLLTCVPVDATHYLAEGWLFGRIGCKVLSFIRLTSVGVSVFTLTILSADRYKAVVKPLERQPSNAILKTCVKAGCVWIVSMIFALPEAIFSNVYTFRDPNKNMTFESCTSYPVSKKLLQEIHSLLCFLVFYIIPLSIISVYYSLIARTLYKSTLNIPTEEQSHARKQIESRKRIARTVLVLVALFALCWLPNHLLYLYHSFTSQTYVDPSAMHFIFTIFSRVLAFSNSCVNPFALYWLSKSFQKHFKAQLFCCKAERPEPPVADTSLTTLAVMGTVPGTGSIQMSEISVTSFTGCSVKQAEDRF

[2] = biological target: T2, Bombesin receptor subtype-3 (Mus musculus, UniProt O54798); experiment: Agonist activity at mouse BRS3 by functional assay
T2 sequence (O54798 whole entry): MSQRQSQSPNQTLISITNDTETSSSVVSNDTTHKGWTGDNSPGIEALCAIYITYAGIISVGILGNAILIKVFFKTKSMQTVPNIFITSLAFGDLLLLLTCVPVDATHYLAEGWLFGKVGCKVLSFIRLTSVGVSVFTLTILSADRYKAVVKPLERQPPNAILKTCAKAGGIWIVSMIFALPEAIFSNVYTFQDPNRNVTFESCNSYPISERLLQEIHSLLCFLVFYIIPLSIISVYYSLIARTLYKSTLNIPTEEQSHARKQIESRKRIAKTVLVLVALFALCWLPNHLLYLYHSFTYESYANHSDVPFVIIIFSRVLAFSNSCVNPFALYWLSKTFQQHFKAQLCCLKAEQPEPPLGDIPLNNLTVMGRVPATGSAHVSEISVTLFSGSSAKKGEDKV
Summary of the method: (§1)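 HEK293AEQ cells expressing mouse BRS-3; bioluminescence read against log molar compound concentration. EC50 taken as the inflection point of the sigmoidal curve and normalized to the EC50 of an internal standard. Values under 2 µM with standard errors are means of at least three experiments; duplicate data are reported individually.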

[3] = biological target: T1, Bombesin receptor subtype-3; experiment: Binding affinity to human BRS3
[4] = biological target: T3, Bombesin receptor subtype-3 (Mus musculus) (UniProt O54798); experiment: Agonist activity at mouse BRS3 by functional assay relative to control; summary of the method: as §1
T3 sequence (whole entry): T2 sequence (O54798 whole entry)

[5] = biological target: Neuromedin-B receptor (Homo sapiens) (UniProt P28336)
Sequence of Neuromedin-B receptor (Homo sapiens) (P28336 whole entry, looked up): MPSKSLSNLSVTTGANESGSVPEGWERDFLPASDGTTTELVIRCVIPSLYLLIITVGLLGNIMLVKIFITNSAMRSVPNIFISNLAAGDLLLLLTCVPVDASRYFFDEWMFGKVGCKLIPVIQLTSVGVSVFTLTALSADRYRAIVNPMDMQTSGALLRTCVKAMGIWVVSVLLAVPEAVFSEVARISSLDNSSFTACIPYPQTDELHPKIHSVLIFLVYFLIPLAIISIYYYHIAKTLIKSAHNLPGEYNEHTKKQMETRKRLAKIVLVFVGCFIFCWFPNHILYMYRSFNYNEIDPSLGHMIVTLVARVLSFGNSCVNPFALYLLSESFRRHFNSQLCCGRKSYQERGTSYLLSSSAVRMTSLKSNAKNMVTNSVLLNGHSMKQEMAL

[6] = biological target: Gastrin-releasing peptide receptor (Homo sapiens) (UniProt P30550)
Sequence of Gastrin-releasing peptide receptor (Homo sapiens) (P30550 whole entry, looked up): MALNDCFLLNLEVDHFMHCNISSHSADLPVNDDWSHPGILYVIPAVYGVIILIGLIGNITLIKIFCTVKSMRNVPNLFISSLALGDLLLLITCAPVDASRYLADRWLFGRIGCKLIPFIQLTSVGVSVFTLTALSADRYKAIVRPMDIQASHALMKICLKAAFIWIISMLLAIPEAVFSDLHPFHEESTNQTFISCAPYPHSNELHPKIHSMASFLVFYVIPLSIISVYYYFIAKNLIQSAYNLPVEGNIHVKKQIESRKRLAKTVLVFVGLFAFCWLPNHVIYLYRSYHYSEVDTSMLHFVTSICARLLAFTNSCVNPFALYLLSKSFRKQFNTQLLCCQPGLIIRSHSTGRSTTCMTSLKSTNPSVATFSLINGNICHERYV

[7] = biological target: T1, Bombesin receptor subtype-3; experiment: Agonist activity at human BRS3 expressed in HEK293AEQ cells using 10 uM dy-peptide by bioluminescence assay
[8] = biological target: T1, Bombesin receptor subtype-3
[9] = Cmax in Sprague-Dawley rat at 1 mg/kg, iv or 4 mg/kg, po by LC/MS/MS; assay type: ADME, organism-based; details: in vivo
Summary of the method: (§2)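 Male Sprague–Dawley rats. Blood collected at various time points into lithium heparin tubes and centrifuged; plasma stored at -70 °C until analysis. Plasma extracted by protein precipitation and quantified by LC/MS/MS.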

[10] = Half life in Sprague-Dawley rat at 1 mg/kg, iv or 4 mg/kg, po; assay type: ADME, organism-based; details: in vivo; summary of the method: as §2
[11] = Plasma clearance in Sprague-Dawley rat at 1 mg/kg, iv or 4 mg/kg, po; assay type: ADME, organism-based; summary of the method: as §2
[12] = Bioavailability in Sprague-Dawley rat at 1 mg/kg, iv or 4 mg/kg, po; assay type: ADME, organism-based; details: in vivo; summary of the method: as §2
[13] = Volume of distribution at steady state in Sprague-Dawley rat at 1 mg/kg, iv or 4 mg/kg, po; assay type: ADME, organism-based; details: in vivo, read-out: Vdss; summary of the method: as §2
[14] = Mean residence time in Sprague-Dawley rat at 1 mg/kg, iv or 4 mg/kg, po; assay type: ADME, organism-based; details: in vivo; summary of the method: as §2

O=S(=O)(Nc1nc(C2CCC2)n[nH]1)c1cnccc1NC1CC2CCC1C2 (single isomer, unassigned) [listing 1 of 2 here]
EC50 [1]: 1700 nM | EC50 [2]: 190 nM | IC50 [3]: 310 nM

CC(C)(C)CC(=O)NS(=O)(=O)c1cnccc1N[C@@H]1C[C@H]2CC[C@@H]1C2 (racemic)
EC50 [1]: 8300 nM | Activity [4]: 61% | EC50 [2]: 4900 nM | IC50 [3]: > 10000 nM

CC(C)(C)NC(=O)NS(=O)(=O)c1cnccc1NC1CC2CCC1C2 (stereo unspecified)
EC50 [5]: > 10 µM | EC50 [6]: > 10 µM

CC(C)(C)NC(=O)NS(=O)(=O)c1cnccc1N[C@H]1CN2CCC1CC2
EC50 [1]: > 10000 nM | Activity [4]: 0% | EC50 [2]: > 10000 nM | IC50 [3]: > 10000 nM

CC(C)NC(=O)NS(=O)(=O)c1cnccc1NC1CC2CCC1C2 (stereo unspecified)
EC50 [7]: 220 nM | IC50 [8]: 600 nM

CC(C)(C)NC(=O)NS(=O)(=O)c1cnccc1O[C@@H]1C[C@H]2CC[C@@H]1C2 (racemic)
EC50 [1]: 1200 nM | Activity [4]: 92% | EC50 [2]: 320 nM | IC50 [3]: 990 nM

CC(C)(C)NC(=O)NS(=O)(=O)c1cnccc1NC1CCCCC1
EC50 [1]: 450 nM | Activity [4]: 90% | EC50 [2]: 260 nM | IC50 [3]: 400 nM

CC(C)(C)c1cccc(NS(=O)(=O)c2cnccc2N[C@@H]2C[C@H]3CC[C@@H]2C3)c1 (racemic)
EC50 [1]: 2600 nM | Activity [4]: 102% | EC50 [2]: 160 nM | IC50 [3]: 520 nM

CC(C)(C)CC(C)(C)NC(=O)NS(=O)(=O)c1cnccc1N[C@@H]1C[C@H]2CC[C@@H]1C2 (racemic)
EC50 [1]: 350 nM | Activity [4]: 102% | EC50 [2]: 100 nM | IC50 [3]: 530 nM

CC(C)(C)OC(=O)NS(=O)(=O)c1cnccc1N[C@@H]1C[C@H]2CC[C@@H]1C2 (racemic)
EC50 [1]: 8200 nM | Activity [4]: 89% | EC50 [2]: 590 nM | IC50 [3]: > 10000 nM

CC(C)(C)NC(=O)NS(=O)(=O)c1cnccc1N[C@H]1C[C@H]2CC[C@]1(C)C2(C)C
EC50 [1]: 450 nM | Activity [4]: 82% | EC50 [2]: 33 nM | IC50 [3]: 300 nM

CN(C(=O)NC(C)(C)C)S(=O)(=O)c1cnccc1N[C@@H]1C[C@H]2CC[C@@H]1C2 (racemic)
EC50 [1]: 8300 nM | Activity [4]: 49% | EC50 [2]: 6500 nM | IC50 [3]: 6700 nM

CC(C)(C)NC(=O)NS(=O)(=O)c1cnccc1NC1CC2CCC1C2 (racemic)
Cmax [9]: 7 µM | half-life [10]: 288 min | clearance [11]: 14 mL/min/kg | bioavailability [12]: 100% | Vd [13]: 0.57 L/kg | MRT [14]: 39.6 min

O=S(=O)(Nc1nc(C2CCC2)n[nH]1)c1cnccc1NC1CC2CCC1C2 (single isomer, unassigned) [listing 2 of 2 here]
Activity [4]: 88%

CC(C)(C)NC(=O)NS(=O)(=O)c1cnccc1N[C@@H]1C[C@H]2CC[C@@H]1C2 [listing 1 of 2 here]
Activity [4]: 100%

CC(C)(C)NC(=O)NS(=O)(=O)c1cnccc1N[C@@H]1C[C@H]2CC[C@@H]1C2 [listing 2 of 2 here]
EC50 [1]: 55 nM | EC50 [2]: 21 nM | IC50 [3]: 68 nM

O=S(=O)(Nc1nc(C2CCC2)n[nH]1)c1cnccc1NC1CC2CCC1C2 (single isomer, unassigned; faster eluting)
Activity [4]: 87%

CC(C)(C)NC(=O)NS(=O)(=O)c1ccccc1N[C@@H]1C[C@H]2CC[C@@H]1C2 (racemic)
EC50 [1]: 6400 nM | Activity [4]: 91% | EC50 [2]: 340 nM | IC50 [3]: 6200 nM

O=C(NC12CC3CC(CC(C3)C1)C2)NS(=O)(=O)c1cnccc1N[C@@H]1C[C@H]2CC[C@@H]1C2 (mixture of isomers)
EC50 [1]: 220 nM | Activity [4]: 55% | EC50 [2]: 39 nM | IC50 [3]: 310 nM

CC(C)(C)NC(=O)NS(=O)(=O)c1cnccc1N[C@@H]1C[C@H]2CC[C@@H]1C2 (racemic)
EC50 [1]: 81 nM | EC50 [2]: 28 nM | IC50 [3]: 100 nM
